Key:
[1] = Antiproliferative activity against human LS 174T cells assessed as inhibition of cell survival after 72 hrs by MTT method; assay type: functional, cell-based; conditions: LS174T
How it was run: (§1)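 HeLa (2000 cells/well) or LS174 (5000 cells/well) seeded in RPMI-1640 with 10% FBS, 3 mmol/L L-glutamine, 25 mM Hepes, pH 7.2; five concentrations added after 20 h from 10 mM DMSO stocks, each in triplicate. MTT 72 h after dosing, 4 h at 37 °C, SDS solubilization, A570 next day. Blank-subtracted survival vs control; IC50 is the mean of three experiments.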

[2] = system: K562; experiment: Antiproliferative activity against human K562 cells assessed as inhibition of cell survival after 72 hrs by MTT method; assay type: functional, cell-based; conditions: K562, 72 h
How it was run: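 K562 grown in suspension at 3000 cells/well in RPMI-1640 with 10% FBS, 3 mmol/L L-glutamine, 25 mM Hepes, pH 7.2. Five concentrations added 2 h after seeding from 10 mM DMSO stocks, in triplicate. MTT read 72 h later, SDS solubilization, A570. IC50 taken from blank-subtracted survival relative to control, mean of three experiments.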

[3] = system: HeLa; experiment: Antiproliferative activity against human HeLa cells assessed as inhibition of cell survival after 72 hrs by MTT method; assay type: functional, cell-based; how it was run: as §1
[4] = system: HeLa; experiment: Cell cycle arrest in human HeLa cells assessed as accumulation at sub-G1 phase at 2 times IC50 after 48 hrs using propidium iodide staining by flow cytometry (reference value: 6.87%); assay type: functional
How it was run: (§2)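 HeLa cells, 5×10⁵ per aliquot, treated at two times the 72 h IC50 for 24, 48 or 72 h alongside untreated controls. Fixed in 70% ethanol on ice for one week, given RNase A at 37 °C for 30 min, then PI for at least 30 min. Flow cytometry with 488 nm excitation, FL2 at 585/42 nm, doublets excluded, 20,000 events per sample.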

[5] = system: HeLa; experiment: Cell cycle arrest in human HeLa cells assessed as accumulation at G1 phase at 2 times IC50 after 48 hrs using propidium iodide staining by flow cytometry (reference value: 51.32%); assay type: functional; how it was run: as §2
[6] = system: HeLa; experiment: Cell cycle arrest in human HeLa cells assessed as accumulation at S phase at 2 times IC50 after 24 hrs using propidium iodide staining by flow cytometry (reference value: 24.47%); assay type: functional; how it was run: as §2
[7] = system: HeLa; experiment: Cell cycle arrest in human HeLa cells assessed as accumulation at G1 phase at 2 times IC50 after 24 hrs using propidium iodide staining by flow cytometry (reference value: 46.78%); assay type: functional; how it was run: as §2
[8] = system: HeLa; experiment: Cell cycle arrest in human HeLa cells assessed as accumulation at S phase at 2 times IC50 after 48 hrs using propidium iodide staining by flow cytometry (reference value: 20.14%); assay type: functional; how it was run: as §2
[9] = system: HeLa; experiment: Cell cycle arrest in human HeLa cells assessed as accumulation at G1 phase at 2 times IC50 after 72 hrs using propidium iodide staining by flow cytometry (reference value: 49.90%); assay type: functional; how it was run: as §2
[10] = system: HeLa; experiment: Cell cycle arrest in human HeLa cells assessed as accumulation at G2/M phase cell at 2 times IC50 at 2 times IC50 after 48 hrs using propidium iodide staining by flow cytometry (reference value: 22.05%); assay type: functional; how it was run: as §2
[11] = system: HeLa; experiment: Cell cycle arrest in human HeLa cells assessed as accumulation at S phase at 2 times IC50 after 72 hrs using propidium iodide staining by flow cytometry (reference value: 22.53%); assay type: functional; how it was run: as §2
[12] = system: HeLa; experiment: Cell cycle arrest in human HeLa cells assessed as accumulation at G2/M phase at 2 times IC50 after 24 hrs using propidium iodide staining by flow cytometry (reference value: 25.97%); assay type: functional; how it was run: as §2
[13] = system: HeLa; experiment: Cell cycle arrest in human HeLa cells assessed as accumulation at G2/M phase cell at 2 times IC50 after 72 hrs using propidium iodide staining by flow cytometry (reference value: 17.57%); assay type: functional; how it was run: as §2
[14] = system: HeLa; experiment: Cell cycle arrest in human HeLa cells assessed as accumulation at sub-G1 phase at 2 times IC50 after 24 hrs using propidium iodide staining by flow cytometry (reference value: 3.34%); assay type: functional; how it was run: as §2
[15] = system: HeLa; experiment: Cell cycle arrest in human HeLa cells assessed as accumulation at sub-G1 phase at 2 times IC50 after 72 hrs using propidium iodide staining by flow cytometry (reference value: 9.85%); assay type: functional; how it was run: as §2

| Compound | IC50 [1] [µM] | IC50 [2] [µM] | IC50 [3] [µM] | further results |
| --- | --- | --- | --- | --- |
| CCCCc1ccc(C(=O)/C=C/C(=O)O)cc1 | 6.74 | 4.95 | 4.78 | – |
| O=C(O)/C=C/C(=O)c1ccccc1 | 45.5 | 30.2 | 30.6 | – |
| COc1ccc(C(=O)/C=C/C(=O)O)c(OC)c1OC | > 100 | > 100 | 96.2 | – |
| CCc1c(C(=O)/C=C/C(=O)O)cc(C(C)C)cc1C(C)C | 12.3 | 5.1 | 7.61 | – |
| Cc1ccc(C(=O)/C=C/C(=O)O)c(Cl)c1 | 27.7 | 14.6 | 7.6 | – |
| O=C(O)/C=C/C(=O)c1ccc(Cl)cc1 | 28.7 | 21.7 | 25.4 | – |
| CC(C)c1ccc(C(=O)/C=C/C(=O)O)c(C(C)C)c1 | 5.36 | 4.68 | 4.06 | – |
| O=C(O)/C=C/C(=O)c1ccc(F)cc1 | 33.8 | 16.9 | 28.4 | – |
| CCc1cc(CC)c(C(=O)/C=C/C(=O)O)c(CC)c1 | 7.28 | 4.01 | 6.53 | – |
| CCc1ccc(C(=O)/C=C/C(=O)O)cc1 | 21 | 5.53 | 27.8 | – |
| COc1ccc(C(=O)/C=C/C(=O)O)cc1 | 34.7 | 12.3 | 27.4 | – |
| O=C(O)/C=C/C(=O)c1ccc(Cl)c(Cl)c1 | 32.3 | 23.2 | 28.3 | – |
| CC(C)c1cc(C(C)C)c(C(=O)/C=C/C(=O)O)c(C(C)C)c1 | 8.28 | 4.67 | 6.1 | – |
| Cc1ccc(C(=O)/C=C/C(=O)O)cc1 | 28.4 | 9.17 | 7.62 | – |
| O=C(O)/C=C/C(=O)c1ccc(Br)cc1 | 27.1 | 11.2 | 18.7 | – |
| Cc1ccc(C(=O)/C=C/C(=O)O)c(C)c1 | 7.08 | 5.35 | 6.06 | – |
| CCCCCCCCCCCCc1ccc(C(=O)/C=C/C(=O)O)cc1 | 7.85 | 4.01 | 5.82 | – |
| O=C(O)/C=C/C(=O)c1ccc2c(c1)CCCC2 | 17.6 | 5.6 | 7.01 | – |
| CCc1ccc(C(C)C)cc1C(=O)/C=C/C(=O)O | 5.94 | 1.36 | 4.89 | – |
| Cc1cc(C2CCCCC2)c(C)cc1C(=O)/C=C/C(=O)O | 6.64 | 4.24 | 2.38 | – |
| O=C(O)/C=C/C(=O)c1ccc(Cl)cc1Cl | > 100 | 58.5 | 62.9 | – |
| CC(C)c1ccc(C(=O)/C=C/C(=O)O)cc1 | 25.7 | 5.56 | 4.9 | – |
| Cc1ccc(C(=O)/C=C/C(=O)O)cc1C | 12.1 | 5.62 | 7.28 | – |
| O=C(O)/C=C/C(=O)c1cc(C2CCCCC2)ccc1C1CCCCC1 | 4.28 | 3.32 | 1.26 | Activity [4]: 15.79%; Activity [5]: 36.94%; Activity [6]: 32.67%; Activity [7]: 39.98%; Activity [8]: 31.66%; Activity [9]: 38.3%; Activity [10]: 16.73%; Activity [11]: 24.2%; Activity [12]: 15.36%; Activity [13]: 16.57%; Activity [14]: 12.64%; Activity [15]: 21.71% |
| CC(C)(C)c1ccc(C(=O)/C=C/C(=O)O)cc1 | 8.74 | 4.33 | 5.1 | – |
| CC(C)c1ccc(C(C)C)c(C(=O)/C=C/C(=O)O)c1 | 6.23 | 3.28 | 4.75 | – |
| Cc1ccc(C)c(C(=O)/C=C/C(=O)O)c1 | 22 | 5.9 | 7.86 | – |

From ChEMBL document CHEMBL1806386, “Antiproliferative activity of aroylacrylic acids. Structure-activity study based on molecular interaction fields” (Eur J Med Chem, 2011)
